# Screening results as filed in PubChem.
# Only some compounds are listed: those with a hit (about 2.2% of all), similar ones and a draw of the others.
# DNMT1 inh – inhibitors of human DNMT1. P26358. DNMT1 molecular beacon, Hinp1I cleavage, fluorescence. inhibition (reported as % activation of signal), % at 10 µM. 360,000 compounds, 0.83% hits. AID 588458; in the data active = inhibition above about 50%
# Scp-1 inhibitor – Scp-1 (human) phosphatase inhibition | Recombinant Scp1, phosphopeptide, malachite green phosphate absorbance | 340,000 compounds, 0.88% hits | inhibition, % at 20 µM | AID 493091;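 active = inhibition above about 50% at 20 µM, limit read from the data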;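 also: plate controls were DMSO wells with enzyme for no effect and wells lacking enzyme for full effect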
# Target sequence (Q9GZU7 76-261 limits assumed): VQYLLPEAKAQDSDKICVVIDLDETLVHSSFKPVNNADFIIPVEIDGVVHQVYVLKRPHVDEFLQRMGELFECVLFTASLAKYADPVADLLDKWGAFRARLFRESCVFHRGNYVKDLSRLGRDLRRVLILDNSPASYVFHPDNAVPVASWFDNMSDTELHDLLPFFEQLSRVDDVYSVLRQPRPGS
#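 System: truncated SCP-1 phosphatase (76-261aa); medium: Tris acetate buffer pH 5.5 with MgCl2 and Tween-20; incubation: 45 min room-temperature reaction, 5 min colour, 30 min stabiliser; compound: single 20 µM dose, 1% DMSO; reagent: Phosphorylated 17-residue peptide substrate; read-out: % inhibition at 20 µM; technique: colorimetric free-phosphate detection, absorbance 630 nm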
# STEP block – inhibitors of human striatal-enriched phosphatase STEP; P54829; recombinant STEP, OMFP fluorogenic substrate, fluorescence; inhibition, % at 20 µM; 360,000 compounds, 0.25% hits; AID 588621;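 active = inhibition at 20 µM, scaled per plate between control wells, above about 37%, limit read from the data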;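 also: 0% = DMSO with enzyme and substrate and 100% = substrate only without enzyme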
#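 medium = Bis-Tris buffer pH 6.0, 2.5 mM DTT, 0.005% Tween 20 | test system = STEP (striatal-enriched tyrosine phosphatase) enzyme, cell-free | measure = normalized % inhibition | compound dosing = 20 µM, 1% DMSO | also added = 25 µM OMFP | schedule = reaction 20 min, ambient temperature | measured by = fluorescence read at 480 nm ex / 540 nm em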
# SUMO1-SIM PPI – modulators of human SUMO1-mediated protein-protein interactions. P63165. SUMO1 binding to a labelled peptide, TR-FRET, 1 h. inhibition, % at 20 µM. 360,000 compounds, 0.33% hits; in the data active = inhibition above about 37%
# Target sequence (P63165 whole entry, looked up): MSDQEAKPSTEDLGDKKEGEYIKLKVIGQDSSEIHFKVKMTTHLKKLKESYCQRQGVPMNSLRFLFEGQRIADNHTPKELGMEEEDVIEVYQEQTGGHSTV
# GRK2 aptamer HTS – human GRK2 inhibition via aptamer displacement; P25098; 330,000 compounds, 0.59% hits; AID 488847; bead flow cytometry, FAM-aptamer displacement from GRK2; inhibition of aptamer binding, % at 10 µM;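 active = inhibition of aptamer binding above 40%, roughly 3 SD of noise, on plates passing a quality check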;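 also: median bead fluorescence of bound FAM aptamer so fluorescent compounds give negative values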
# LMPTP inh – LMPTP (human) inhibition | recombinant LMPTP-A, OMFP fluorogenic substrate, fluorescence intensity | 360,000 compounds, 0.22% hits | inhibition, % at 20 µM;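 active = compounds that cut the enzyme signal by at least half of the control window in the single-dose screen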;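 also: plate controls were DMSO wells with enzyme plus substrate for no effect and substrate without enzyme for full effect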
# Target sequence (P24666 whole entry, looked up): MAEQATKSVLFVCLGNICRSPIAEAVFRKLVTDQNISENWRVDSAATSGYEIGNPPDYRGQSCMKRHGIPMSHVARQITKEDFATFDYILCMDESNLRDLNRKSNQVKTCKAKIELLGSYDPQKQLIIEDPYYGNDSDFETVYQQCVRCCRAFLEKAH
#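 Assay system: LMPTP-A, protein tyrosine phosphatase of low molecular weight / Medium: pH 6.0 Bis-Tris buffer with DTT and Triton X-100 / Schedule: 50 min enzyme reaction at room temperature, protected from light / Measured by: endpoint fluorescence intensity from OMFP dephosphorylation / Read-out basis: % inhibition relative to no-enzyme and uninhibited control wells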
# Scp1 confirm – confirmation of human Scp-1 phosphatase inhibitors. shares compounds with Scp-1 inhibitor. recombinant SCP-1 catalytic domain, phosphate release, malachite green absorbance. inhibition, % at 20 µM. 2,500 compounds, 61% hits. AID 540281;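 also: plate controls were DMSO with enzyme for no effect and buffer wells lacking enzyme for full effect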
# MG interference – interferes with malachite green readout, flagging false Scp-1 hits; shares compounds with Scp-1 inhibitor; Colorimetric interference counterscreen, malachite green absorbance 630 nm; apparent inhibition (interference), % at 20 µM; 2,500 tested, under 10 active;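 also: compounds added after enzyme reaction finished so only phosphate colour detection is probed; plate controls were DMSO wells with completed Scp-1 reaction for no effect and substrate wells lacking enzyme for full effect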
# Scp-1 Tm shift – Scp-1 (human) binding by thermal shift; AID 540329; shares compounds with Scp-1 inhibitor; Recombinant SCP1, Sypro Orange thermal shift Tm; thermal shift relative to vanadate control, % at 40 µM; 1,500 compounds, 25% hits;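 active = substances whose mean melting-temperature shift, as a percentage of the reference inhibitor's shift, reaches about 5.3%, limit read from the data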;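 also: 0% = Tm of DMSO wells and 100% = Tm with sodium orthovanadate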
# * = called active by the depositor; nt = no result shown.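 The calls were made as follows, unless noted: active = inhibition of at least 30% at 20 µM; inactive = the rest.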
SMILES,DNMT1 inh,Scp-1 inhibitor,STEP block,SUMO1-SIM PPI,GRK2 aptamer HTS,LMPTP inh,Scp1 confirm,MG interference,others
CC1=NN(c2ccccc2)C(=O)/C1=C/c1ccc(-c2ccc(C)c(C(=O)O)c2)o1,nt,5.3,nt,nt,1.0,nt,nt,nt,
CCNC(=O)C1CCCN(C(=O)c2ccc3ccccc3c2)CC1 (stereo not drawn),3.0,nt,2.7,-4.3,nt,5.7,nt,nt,
CCCCCOc1ccc(/C=c2\sc3nc(=O)c(-c4ccccc4)nn3c2=O)cc1OC,4.7,2.4,0.8,6.2,0.0,2.1,nt,nt,
Cc1cccc(Nc2n[nH]c(=S)s2)c1C,-0.1,60.1*,2.2,12.5,3.0,-1.0,18.9,-13.4,
O=C(N/N=C/c1ccc(OC(=O)c2cccs2)cc1)c1ccc(F)cc1,28.0,69.6*,14.1,-3.5,0.0,28.2,64.2*,-15.1,Scp-1 Tm shift=-28.8
Nc1cc(=O)[nH]c(SCC(=O)Nc2cc(Cl)cc(Cl)c2)n1,-7.4,-10.8,-1.2,1.9,2.0,-1.2,-5.9,-3.2,
O=[N+]([O-])c1cccc2c(S(=O)(=O)N3CCCCC3)cccc12,-0.4,-6.4,3.1,-34.4,0.0,1.3,nt,nt,
CCCCNC(=O)c1ccc2nc(-c3ccco3)c(-c3ccco3)nc2c1,81.1*,53.0*,3.2,40.0*,1.0,47.6,51.3*,-5.7,Scp-1 Tm shift=12.7*
CCn1c(=O)c(NC(=O)c2ccccc2)c2n(c1=S)CCCCC2,1.3,60.9*,-5.1,1.9,0.0,-2.3,40.3*,-13.9,Scp-1 Tm shift=-13.4
CCNC(=O)C1(C)CCCN(CCOc2ccc(Cl)cc2)C1 (stereo not drawn),0.1,nt,-1.9,-3.2,nt,4.1,nt,nt,
O=c1c(NCCc2ccccc2)c(-c2ccccc2)c1=O,3.3,0.8,4.6,13.3,0.0,0.6,nt,nt,
CC1(C(=O)NS(=O)(=O)c2cccc(F)c2)CCN1C(=O)CC1CCCC1 (stereo not drawn),-1.2,nt,0.0,2.2,nt,-1.2,nt,nt,
O=C(O)C1(S(=O)(=O)CCC(F)=C(F)F)CC1,1.0,98.0*,0.0,-6.2,0.0,-1.1,-5.9,-6.5,
O=C(O)c1ccc2c(=O)n3c(nc2c1)/C(=C/c1ccc(Cl)c(Cl)c1)CC3,7.1,55.0*,7.2,-0.9,0.0,0.1,11.7,-7.6,
Cc1c(NS(=O)(=O)c2cc(C(=O)NC(C)c3ccccc3)ccc2Cl)c(=O)n(-c2ccccc2)n1C (stereo not drawn),-0.2,3.9,0.4,1.8,nt,0.7,nt,nt,
CSc1nnc(-c2ccccc2)n1N,2.0,-7.9,-7.7,-6.9,nt,-1.6,nt,nt,
O=C(Nc1cc(Cl)ccc1-n1cncn1)c1ccc([N+](=O)[O-])o1,0.2,9.8,-0.3,-16.9,1.0,0.0,nt,nt,
C=CCn1c(SCC(=O)NCCOC)nc2scc(-c3ccco3)c2c1=O,7.2,52.2*,0.9,14.8,2.0,1.8,16.4,-24.7,
Cc1cc(C(F)F)n2nc(C(=O)Nc3sc4c(c3C(N)=O)CCC4)nc2n1,25.6,61.0*,4.4,10.3,2.0,12.1,55.0*,-12.3,Scp-1 Tm shift=3.9
CSC1=NC=C(C#N)C2=NC(c3ccc(Cl)cc3)NN12 (stereo not drawn),-2.1,nt,-0.9,-26.5,nt,-1.0,nt,nt,
CC(C)c1ccc(/C=N/NC(=O)C2CCCC2)cc1,2.8,-13.1,-0.7,-8.9,2.0,-0.1,nt,nt,
CCNC(=O)C1(C)CCN(C(=O)c2ccc(C#N)cc2)C1 (stereo not drawn),4.0,nt,-1.3,3.0,nt,-1.8,nt,nt,
Cc1ccc(NC2CCCN(C(=O)C3CCCC3)C2)cc1C (stereo not drawn),1.1,-2.4,-2.2,5.5,0.0,0.5,nt,nt,
Cc1ccc(C(=O)O)cc1-c1ccc(/C=C2\SC(=O)N(CC(=O)Nc3ccccc3)C2=O)o1,67.2*,72.7*,5.0,9.7,7.0,46.8,83.6*,-13.4,Scp-1 Tm shift=10.2*
N#C/C(=C\c1ccc(OCc2ccc(C(=O)O)cc2)cc1)C(=O)NCc1ccccc1,0.2,90.7*,19.0,-15.9,2.0,-0.8,80.8*,-10.9,Scp-1 Tm shift=-24.4
SMILES,DNMT1 inh,Scp-1 inhibitor,STEP block,SUMO1-SIM PPI,GRK2 aptamer HTS,LMPTP inh,Scp1 confirm,MG interference,others
CCOC(=O)c1n[nH]c2ccccc12,4.5,-3.6,5.3,-1.0,1.0,-0.9,nt,nt,
CCCc1c(-c2ccc(F)cc2)ncn1Cc1ccccc1OC,nt,nt,nt,7.3,nt,1.0,nt,nt,
Cc1cn([C@H]2C[C@H](O)[C@@H](CNC(=O)[C@H](N)Cc3cn(COCc4ccccc4)cn3)O2)c(=O)[nH]c1=O,-3.5,nt,0.8,-3.8,nt,-1.8,nt,nt,
Cc1nnc2ccc(-c3ccc(NC(=O)c4ccco4)cc3)nn12,11.6,89.0*,1.2,51.8*,4.0,7.0,18.3,-12.3,
O=C(Nc1nccs1)c1ccc2nccnc2c1,14.9,51.7*,1.5,17.8,0.0,-0.2,62.6*,1.2,Scp-1 Tm shift=-1.9
COc1ccc(CN2C(=O)CCCC2(C)c2nc3ccccc3[nH]2)cc1 (stereo not drawn),nt,nt,nt,7.4,nt,-0.9,nt,nt,
COC(=O)c1ccccc1NC(=O)CSc1nc(N)cc(N)n1,1.3,-6.0,-1.7,0.6,0.0,0.1,nt,nt,
CC(C)(C)c1ccc(C(=O)N2CCC2(C)C(=O)NCC(F)(F)F)cc1 (stereo not drawn),1.9,nt,0.7,-1.6,nt,1.8,nt,nt,
O=C(O)[C@H]1Cc2ccccc2CN1S(=O)(=O)c1ccc(F)cc1,-0.9,-5.4,3.5,-1.8,0.0,-1.1,nt,nt,
Nc1ccn(C2OC(CCl)C(O)C2O)c(=O)n1 (stereo not drawn),3.1,nt,1.9,10.4,nt,0.1,nt,nt,
COc1ccc(CNCC(O)COCc2cccs2)cc1 (stereo not drawn),2.7,-2.5,2.2,-1.1,0.0,-1.6,nt,nt,
COc1ccc(C(NC(=O)C2CCN(Cc3ccc(Oc4ccccc4)cc3)CC2)c2ccccn2)cc1 (stereo not drawn),-5.7,nt,-1.6,-5.8,nt,-0.1,nt,nt,
